Assay results from ChEMBL document CHEMBL1135284 (Bioorg Med Chem Lett, 2002).

Experiments:
[1] = Oral bioavailability; assay type: ADME, organism-based; conditions: rat, in vivo
Summary of the method: (§1)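 Conscious rats dosed by oral route (30 mg/kg) and iv bolus (0.15 mg/kg). Thrombin time tracked over time after each dose. %F derived by comparing areas under the TT-versus-time curves for the two routes.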

Rattus norvegicus [2] = test: Mean occlusion time after (iv) bolus dose of 0.75 mg/kg followed by an infusion of 50 ug/kg/min was determined in rat arterial thrombosis model; assay type: functional
Rattus norvegicus [3] = test: Thrombin time was determined after (iv) bolus dose of 0.75 mg/kg followed by an infusion of 50 ug/kg/min in rat arterial thrombosis model; assay type: functional
Rattus norvegicus [4] = test: Activated partial thromboplastin time was determined after (iv) bolus dose of 0.75 mg/kg followed by an infusion of 50 ug/kg/min in rat arterial thrombosis model; assay type: functional
[5] = Bioavailability was reported; assay type: ADME, organism-based; conditions: rat, in vivo; summary of the method: as §1

N/C(=N\O)N1CCC(CNC(=O)[C@@H]2CC[C@H]3CN(S(=O)(=O)Cc4ccccc4)CC(=O)N32)CC1
bioavailability [1]: ~0.5%

N/C(=N/O)N1CCC(CNC(=O)[C@@H]2CC[C@H]3CN(S(=O)(=O)CCc4ccccc4)CC(=O)N32)CC1
bioavailability [1]: 2.7%
MOT (Rattus norvegicus [2]): 49 min
TT (Rattus norvegicus [3]): 146 s
aPTT (Rattus norvegicus [4]): 25 s

N=C(N)N1CCC(CNC(=O)[C@@H]2CC[C@H]3CN(C(=O)CC(c4ccccc4)c4ccccc4)CC(=O)N32)CC1
MOT (Rattus norvegicus [2]): 21 min
TT (Rattus norvegicus [3]): 85 s
aPTT (Rattus norvegicus [4]): 29 s

N=C(N)[C@H]1CC[C@H](CNC(=O)[C@@H]2CC[C@H]3CN(S(=O)(=O)C(c4ccccc4)c4ccccc4)CC(=O)N32)CC1
bioavailability [1]: 0.1%
MOT (Rattus norvegicus [2]): 44 min
TT (Rattus norvegicus [3]): 724 s
aPTT (Rattus norvegicus [4]): 54 s

N[C@H]1CC[C@H](CNC(=O)[C@@H]2CC[C@H]3CN(S(=O)(=O)CC(c4ccccc4)c4ccccc4)CC(=O)N32)CC1
bioavailability [5]: 1.5%
MOT (Rattus norvegicus [2]): 37 min
TT (Rattus norvegicus [3]): 150 s
aPTT (Rattus norvegicus [4]): 35 s

Cc1nc(N)ccc1CNC(=O)[C@@H]1CC[C@H]2CN(S(=O)(=O)C(c3ccccc3)c3ccccc3)CC(=O)N21
MOT (Rattus norvegicus [2]): >60 min
TT (Rattus norvegicus [3]): 102 s
aPTT (Rattus norvegicus [4]): 27 s

N=C(N)c1ccc(CNC(=O)[C@@H]2CC[C@H]3CN(S(=O)(=O)CC(c4ccccc4)c4ccccc4)CC(=O)N32)cc1
MOT (Rattus norvegicus [2]): >60 min
TT (Rattus norvegicus [3]): 636 s
aPTT (Rattus norvegicus [4]): 74 s

N=C(N)N1CCC(CNC(=O)[C@@H]2CC[C@H]3CN(S(=O)(=O)C(c4ccccc4)c4ccccc4)CC(=O)N32)CC1
MOT (Rattus norvegicus [2]): 52 min
TT (Rattus norvegicus [3]): 154 s
aPTT (Rattus norvegicus [4]): 28 s

N=C(N)N1CCC(CNC(=O)[C@@H]2CC[C@H]3CN(S(=O)(=O)CC(c4ccccc4)c4ccccc4)CC(=O)N32)CC1
bioavailability [1]: 2.2%
MOT (Rattus norvegicus [2]): 36 min
TT (Rattus norvegicus [3]): 214 s
aPTT (Rattus norvegicus [4]): 35 s

N/C(=N/O)N1CCC(CNC(=O)[C@@H]2CC[C@H]3CN(S(=O)(=O)CC(c4ccccc4)c4ccccc4)CC(=O)N32)CC1
bioavailability [1]: 0.7%
MOT (Rattus norvegicus [2]): 45 min
TT (Rattus norvegicus [3]): 148 s
aPTT (Rattus norvegicus [4]): 26 s

Nc1ccc(CNC(=O)[C@@H]2CC[C@H]3CN(S(=O)(=O)CC(c4ccccc4)c4ccccc4)CC(=O)N32)cn1
MOT (Rattus norvegicus [2]): 30 min
TT (Rattus norvegicus [3]): 51 s
aPTT (Rattus norvegicus [4]): 19 s

N=C(N)c1ccc(CNC(=O)[C@@H]2CC[C@H]3CN(S(=O)(=O)Cc4ccccc4)CC(=O)N32)cc1
bioavailability [1]: ~0.5%

N=C(N)c1ccc(CNC(=O)[C@@H]2CC[C@H]3CN(S(=O)(=O)C(c4ccccc4)c4ccccc4)CC(=O)N32)cc1
MOT (Rattus norvegicus [2]): 51 min
TT (Rattus norvegicus [3]): 631 s
aPTT (Rattus norvegicus [4]): 54 s

N/C(=N/O)N1CCC(CNC(=O)[C@@H]2CC[C@H]3CN(C(=O)CC(c4ccccc4)c4ccccc4)CC(=O)N32)CC1
MOT (Rattus norvegicus [2]): 35 min
TT (Rattus norvegicus [3]): 63 s
aPTT (Rattus norvegicus [4]): 23 s

N/C(=N/O)N1CCC(CNC(=O)[C@@H]2CC[C@H]3CN(S(=O)(=O)C(c4ccccc4)c4ccccc4)CC(=O)N32)CC1
bioavailability [1]: 1.9%
MOT (Rattus norvegicus [2]): 46 min
TT (Rattus norvegicus [3]): 230 s
aPTT (Rattus norvegicus [4]): 28 s

N[C@H]1CC[C@H](CNC(=O)[C@@H]2CC[C@H]3CN(S(=O)(=O)C(c4ccccc4)c4ccccc4)CC(=O)N32)CC1
MOT (Rattus norvegicus [2]): >60 min
TT (Rattus norvegicus [3]): 216 s
aPTT (Rattus norvegicus [4]): 44 s

Cc1cc(C(=N)N)ccc1CNC(=O)[C@@H]1CC[C@H]2CN(S(=O)(=O)C(c3ccccc3)c3ccccc3)CC(=O)N21
MOT (Rattus norvegicus [2]): >60 min
TT (Rattus norvegicus [3]): 354 s
aPTT (Rattus norvegicus [4]): 42 s
